Experimental data published in PubChem BioAssay.
Records with an inconclusive call do not appear.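 The calls were made as follows, unless noted: active = inhibition over a set limit, the all-compound mean plus 3 SD, in both replicate runs; inconclusive = over that limit in just one replicate run; inactive = at or under that limit in both runs.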

Columns and labels:
[1] = S. cerevisiae growth inhibition in permissive medium (OD615), pilot counter-assay for S. cerevisiae lifespan shortening project, permissive growth control (AID 705;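 active = growth inhibition above 25% in both replicates, a cutoff set 3 SD above the mean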); details: OD615, 24 h, at 10 µM, hits give high values
Method in brief: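 System: Engineered DeaD yeast | Buffer or medium: SC raffinose/galactose permissive medium | Incubation: Cells pre-grown 4 h, then 24 h compound exposure, 30 °C humidified | Measured by: Absorbance (optical density) at 615 nm | Read-out: Reduction in yeast growth (OD615)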

[2] = S. cerevisiae growth inhibition in restrictive medium, OD615, pilot screen, restrictive growth control, yeast lifespan reduction project (AID 706;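 active = growth inhibition above a set limit, 3 SD over mean compound inhibition, in both replicates, cut at about 43% in these data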;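 also: modified DeaD lifespan yeast strain shifted to restrictive glucose medium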); details: OD615, 48 h, at 10 µM, hits give high values
Method in brief: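 Material: modified S. cerevisiae; Medium: glucose-based CSMM-D restrictive medium; Compound dosing: one concentration, 10 µM final, 0.25% DMSO; Incubation: 48 h compound exposure at 30 °C; Measured by: OD615.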

[3] = doxorubicin toxicity protection in MRP-1 cells – H69AR cells, CellTiter-Glo, duplicate, MRP-1 activator project, pilot screen (AID 807;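 active = viability increase at or above a cutoff of the median across tested compounds plus 3 SD, cut at about 8.5% in these data, passing the limit was not always enough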;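 also: compound pretreatment 18-22 h then 72 h combined with doxorubicin; 0% = doxorubicin alone and 100% = vehicle without doxorubicin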); details: H69AR viability with doxorubicin, CellTiter-Glo luminescence; at 10 µM; hits give high values
[4] = viability of HCT116 without oncogenic beta-catenin – human colon tumor cells, pilot screen (AID 823;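 active = cell viability at or below a set limit in both duplicate runs, the limit being the all-compound median minus 4 SD, cut at about 23% in these data, passing the limit was not always enough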;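 also: 0% = wells killed by 20 µM Hyamine and 100% = untreated DMSO cell wells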); details: HCT116 beta-catenin knockout viability, CellTiter-Glo, 60 h; at 10 µM; hits give low values
[5] = viability of PTEN-null HCT116 cells – cell-based, HCT116 clonal line, CellTiter-Glo, pilot screen (AID 824;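 active = viability at or below 27.92% in each of two runs, the all-compound median minus 4 SD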;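 also: 0% = 20 µM Hyamine control and 100% = vehicle cell control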); details: HCT116 PTEN-deleted viability, 60 h, at 10 µM, hits give low values
[6] = RAM pathway blockade in budding yeast – dse1pr::URA3 reporter, 5-FOA selection, pilot screen (AID 869);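 also: 0% = DMSO wells with no growth and 100% = 10 µM 1-NA-PP1 with full growth; RAM network block rescues cells from 5-FOA so hits raise OD615 growth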; details: S. cerevisiae dse1pr::URA3 5-FOA growth, OD615, 2 d; at 10 µM; hits give high values; strain carries analog-sensitive mutant Cbk1 kinase
[7] = RAM signaling pathway blockade in yeast – S. cerevisiae, Pdr1DBD-CYC8 efflux-inhibited sensitized strain, primary screen (AID 1298;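 active = RAM network inhibition above 8.4% in each of two replicates, 3 SD over the compound average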;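 also: 0% = DMSO untreated cells without growth and 100% = 10 µM 1-NA-PP1 full growth; higher means more yeast growth rescued from 5-FOA killing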); details: S. cerevisiae cbk1-as DSE1-URA3 strain, 5-FOA growth OD615, 2 d; at 50 µM; hits give high values

Cc1cc(C)cc(N(CC(=O)Nc2c(C)n(C)n(-c3ccccc3)c2=O)S(C)(=O)=O)c1
inactive: growth inhibition [1] -11.3% | growth inhibition [2] -11.2% | viability increase [3] -1.95% | viability [4] 96.2% | viability [5] 93.2% | inhibition [6] 0.71% | RAM network inhibition [7] 2.45%

Cc1ccc(NC(=O)C2CCN(S(=O)(=O)c3cccc4cccnc34)CC2)nc1
inactive: growth inhibition [1] 2.12% | growth inhibition [2] -7.59% | viability increase [3] -2.71% | viability [4] 88.1% | viability [5] 87.2% | inhibition [6] -0.475% | RAM network inhibition [7] 3.26%

N#Cc1cccc(NC(=O)CC2CCCCC2)c1
inactive: growth inhibition [1] -1.48% | growth inhibition [2] 11.6% | viability increase [3] -0.95% | viability [4] 95% | viability [5] 86.8% | inhibition [6] 0.645% | RAM network inhibition [7] 2.76%

COc1ccc(Br)cc1S(=O)(=O)N1CCN=C1C
inactive: growth inhibition [1] -0.525% | growth inhibition [2] -18.3% | viability increase [3] -1.79% | viability [4] 91.1% | viability [5] 83.4% | inhibition [6] 0.79% | RAM network inhibition [7] -0.12%

CCOC(=O)c1cnn(CC2CCCCC2)c1N
inactive: growth inhibition [1] 0.805% | growth inhibition [2] 1.77% | viability increase [3] -0.78% | viability [4] 92.4% | viability [5] 94.4% | inhibition [6] 0.96% | RAM network inhibition [7] -0.52%

CC(=O)c1ccc(NC(=O)C2CCCN2S(=O)(=O)c2cccc3cccnc23)cc1 (stereo not given)
inactive: growth inhibition [1] -11.2% | growth inhibition [2] -8.78% | viability increase [3] -1.7% | viability [4] 98.1% | viability [5] 95.8% | inhibition [6] 0.505% | RAM network inhibition [7] 5.11%

Cc1csc2nc(CNS(=O)(=O)c3ccc(-c4ccccc4)cc3)cn12
inactive: growth inhibition [1] -8.76% | growth inhibition [2] 7% | viability increase [3] -1.09% | viability [4] 90.2% | viability [5] 93.7% | inhibition [6] 0.94% | RAM network inhibition [7] 4.87%

CCOc1ccc(NC(=O)Nc2ccc3c(c2)N(C)C(=O)CS3)cc1
inactive: growth inhibition [1] -12% | growth inhibition [2] -33.6% | viability increase [3] -4.56% | viability [4] 98.9% | viability [5] 89.1% | inhibition [6] 4.93% | RAM network inhibition [7] 5.76%

COc1cc(C2C(C(N)=O)=C(C)Nc3nc(CCCO)nn32)cc(OC)c1OC (stereo not given)
inactive: growth inhibition [1] -3.16% | growth inhibition [2] -9.14% | viability increase [3] -0.36% | viability [4] 101% | viability [5] 95% | inhibition [6] 0.785% | RAM network inhibition [7] 0.15%

CC1(C)Oc2ccc3ccc(=O)oc3c2/C(=C/N)C1=O
inactive: growth inhibition [1] -6.37% | growth inhibition [2] -4.45% | viability increase [3] -4.51% | viability [4] 88.5% | viability [5] 81.7% | inhibition [6] 0.535% | RAM network inhibition [7] -0.57%

Cn1c(NC(=O)CC2CCCCC2)cc(=O)n(C)c1=O
inactive: growth inhibition [1] -14% | growth inhibition [2] -21.6% | viability increase [3] -0.04% | viability [4] 93.3% | viability [5] 87% | inhibition [6] 0.43% | RAM network inhibition [7] -0.37%

COc1cccc(C2c3c(oc4cc(C)c(C)cc4c3=O)C(=O)N2CCCN(C)C)c1 (stereo not given)
inactive: growth inhibition [1] -8.88% | growth inhibition [2] 0.12% | viability increase [3] -3.94% | viability [4] 93.6% | viability [5] 94.6% | inhibition [6] 0.885% | RAM network inhibition [7] 1.83%

CC(=O)C1C(c2ccc(OC(F)F)cc2)NC(=O)NC1(O)C(F)(F)F (stereo not given)
inactive: growth inhibition [1] 3.71% | growth inhibition [2] -6.05% | viability increase [3] 0.74% | viability [4] 107% | viability [5] 97.4% | inhibition [6] 0.31% | RAM network inhibition [7] 5.93%

Cn1c(NC(=O)c2ccc(C(C)(C)C)cc2)cc(=O)n(C)c1=O
inactive: growth inhibition [1] -2.62% | growth inhibition [2] -6.46% | viability increase [3] -2.04% | viability [4] 91.1% | viability [5] 96.5% | inhibition [6] 1.97% | RAM network inhibition [7] 1.63%

CC(C)CC(NS(=O)(=O)c1ccc2c(c1)oc(=O)n2C)C(=O)NCc1cccnc1 (stereo not given)
inactive: growth inhibition [1] -0.43% | growth inhibition [2] 15.8% | viability increase [3] -0.08% | viability [4] 112% | viability [5] 98.9% | inhibition [6] 1.82% | RAM network inhibition [7] 0.99%

CC1Cn2c(COc3ccccc3)nnc2S1 (stereo not given)
inactive: growth inhibition [1] -8.31% | growth inhibition [2] 6.73% | viability increase [3] -0.25% | viability [4] 102% | viability [5] 94.1% | inhibition [6] 0.645% | RAM network inhibition [7] 4%

O=C(Nc1cnc2ccccc2c1)c1cccnc1
inactive: growth inhibition [1] 4.78% | growth inhibition [2] 0.625% | viability increase [3] -7.98% | viability [4] 103% | viability [5] 103% | inhibition [6] 1.74% | RAM network inhibition [7] -0.15%

Cn1c(Cn2c(=O)sc3ccccc32)nnc1SCC(=O)N1CCN(c2ccccc2)CC1
inactive: growth inhibition [1] 0.845% | growth inhibition [2] 24.3% | viability increase [3] -0.95% | viability [4] 100% | viability [5] 96.6% | inhibition [6] 0.04% | RAM network inhibition [7] 3.66%

Cc1ccc(C)c2[nH]c(=O)c(CCNC(=O)C(C)C)cc12
inactive: growth inhibition [1] -14.5% | growth inhibition [2] -18.6% | viability increase [3] -0.31% | viability [4] 102% | viability [5] 104% | inhibition [6] 1.83% | RAM network inhibition [7] 2.82%

COc1cc(NC(=O)C2CCC(CNc3c(N4CCCCC4)c(=O)c3=O)CC2)cc(OC)c1 (stereo not given)
inactive: growth inhibition [1] 0.52% | growth inhibition [2] -2.35% | viability increase [3] -0.71% | viability [4] 95.2% | viability [5] 95.9% | inhibition [6] 1.79% | RAM network inhibition [7] 5.55%

CCOC(=O)c1ccc(N2C(=O)CC(N3CCN(Cc4ccccc4)CC3)C2=O)cc1 (stereo not given)
inactive: growth inhibition [1] -18.6% | growth inhibition [2] -15.4% | viability increase [3] 0.7% | viability [4] 101% | viability [5] 103% | inhibition [6] 0.175% | RAM network inhibition [7] 2.65%

O=S(=O)(Nc1ccc2nc(C(F)(F)F)[nH]c2c1)c1ccccc1
inactive: growth inhibition [1] -1.94% | growth inhibition [2] -0.635% | viability increase [3] 0.27% | viability [4] 85.5% | viability [5] 82% | inhibition [6] 0.97% | RAM network inhibition [7] 1.68%

COc1ccccc1NC(=O)CSc1nnc(C)o1
inactive: growth inhibition [1] -7.09% | growth inhibition [2] -9.04% | viability increase [3] -1.19% | viability [4] 101% | viability [5] 102% | inhibition [6] 2.02% | RAM network inhibition [7] 2.69%

CCOc1ccc(N2C(=O)c3ccccc3C2O)cc1 (stereo not given)
inactive: growth inhibition [1] 6.33% | growth inhibition [2] 11.8% | viability increase [3] 1.68% | viability [4] 101% | viability [5] 87.5% | inhibition [6] -0.05% | RAM network inhibition [7] 2.58%

Cc1cc(=O)c2c(C)nn(-c3ccccc3)c2[nH]1
inactive: growth inhibition [1] -2.51% | growth inhibition [2] 2.11% | viability increase [3] -2.26% | viability [4] 96.7% | viability [5] 92.3% | inhibition [6] 2.23% | RAM network inhibition [7] 1.4%

Cn1c(C(=O)NCCN2CCc3ccccc3C2)cc2c(=O)n(C)c3ccccc3c21
inactive: growth inhibition [1] -2.54% | growth inhibition [2] 4.4% | viability increase [3] -4.36% | viability [4] 70.4% | viability [5] 72.5% | inhibition [6] 2.96% | RAM network inhibition [7] 1.02%

CCOc1ccc(NC(=O)CSc2nnc(Cc3cccn3C)n2-c2ccc(F)cc2)cc1
inactive: growth inhibition [1] 11.1% | growth inhibition [2] 19.2% | viability increase [3] -4.64% | viability [4] 95.7% | viability [5] 91% | inhibition [6] 1.56% | RAM network inhibition [7] 6.97%

Cn1c(Cn2c(=O)sc3ccccc32)nnc1SCC(=O)NCc1ccccc1
inactive: growth inhibition [1] -10.1% | growth inhibition [2] -7.48% | viability increase [3] -0.73% | viability [4] 99% | viability [5] 102% | inhibition [6] 3.87% | RAM network inhibition [7] 4.44%

CCC1CCCCN1C(=O)c1cc2cc(Br)ccc2oc1=O (stereo not given)
inactive: growth inhibition [1] -9.03% | growth inhibition [2] -15.9% | viability increase [3] -2.87% | viability [4] 106% | viability [5] 94.8% | inhibition [6] 0.68% | RAM network inhibition [7] 2.89%

CCOC(=O)N1CCN(C(=O)c2cnn3ccccc23)CC1
inactive: growth inhibition [1] -9.02% | growth inhibition [2] -2.02% | viability increase [3] -1.3% | viability [4] 103% | viability [5] 100% | inhibition [6] 4.82% | RAM network inhibition [7] -1.68%

CCCN1CCN(C(=O)CCCn2c(C)c3cnn(-c4ccccc4)c(=O)c3c2C)CC1
inactive: growth inhibition [1] -10.1% | growth inhibition [2] -6.09% | viability increase [3] -2.94% | viability [4] 102% | viability [5] 105% | inhibition [6] -0.215% | RAM network inhibition [7] 3.77%

COC1=C(OC)c2ccccc2C(C(=O)O)N/C1=C(/C)Nc1ccncc1 (stereo not given)
inactive: growth inhibition [1] -5.63% | growth inhibition [2] -2.54% | viability increase [3] -0.91% | viability [4] 94.7% | viability [5] 91.5% | inhibition [6] 1.11% | RAM network inhibition [7] -1.82%

Cn1c(=O)n(C)c2cc(CN3C(=O)OC(C)(C)C3(C)O)ccc21 (stereo not given)
inactive: growth inhibition [1] 2.22% | growth inhibition [2] 0.365% | viability increase [3] -1.11% | viability [4] 105% | viability [5] 95.2% | inhibition [6] 0.09% | RAM network inhibition [7] 4.45%

O=C(O)c1ccc(NS(=O)(=O)c2ccc3c(c2)OCCO3)cc1
inactive: growth inhibition [1] 4.96% | growth inhibition [2] -3.53% | viability increase [3] 0.04% | viability [4] 107% | viability [5] 108% | inhibition [6] 0.975% | RAM network inhibition [7] 1.55%

COc1cccc(NC(=O)CSc2nnc(-c3ccc(C)cc3)o2)c1
inactive: growth inhibition [1] -10.3% | growth inhibition [2] -11.9% | viability increase [3] -0.97% | viability [4] 93.9% | viability [5] 93.8% | inhibition [6] 2.13% | RAM network inhibition [7] 4%
